Published values of several laboratories.
speB: speB (Escherichia coli, UniProt P60651)
ASIC1: Acid-sensing ion channel 1 (ASIC1, Homo sapiens, UniProt P78348)

CC(C)=CCN=C(N)N
Ki (speB; enzyme activity, inhibitor, absorbance; pH 8.5): 8.59 µM

CC[C@H](C)[C@H](NC(=O)[C@@H]1CCCN1C(=O)[C@H](C)NC(=O)[C@@H]1CSSC[C@@H]2NC(=O)[C@H](CC(=O)O)NC(=O)[C@H](CCCNC(=N)N)NC(=O)[C@H](CCC(=O)O)NC(=O)[C@H](CCCNC(=N)N)NC(=O)CNC(=O)[C@H](CC(=O)O)NC(=O)[C@@H]3CSSC[C@H](NC(=O)[C@H](CCC(=O)O)NC(=O)[C@H](CC(C)C)NC(=O)CNC(=O)[C@H](C)NC(=O)[C@H](CSSC[C@H](NC(=O)[C@H](Cc4ccccc4)NC(=O)[C@@H](N)CO)C(=O)N[C@@H](CC(C)C)C(=O)N[C@@H](C(C)C)C(=O)N[C@@H](CCCCN)C(=O)N[C@@H](Cc4c[nH]c5ccccc45)C(=O)N[C@@H](CCCCN)C(=O)N[C@@H](CCC(N)=O)C(=O)N3)NC2=O)C(=O)N[C@@H](Cc2c[nH]c3ccccc23)C(=O)N[C@@H](CCCCN)C(=O)N[C@@H](CCCNC(=N)N)C(=O)N[C@@H](CCCNC(=N)N)C(=O)NCC(=O)N[C@@H](CC(N)=O)C(=O)N[C@@H](CCCCN)C(=O)N[C@@H](CO)C(=O)N[C@@H](CO)C(=O)N[C@@H](C(C)C)C(=O)N1)C(=O)N[C@H](C(=O)O)[C@@H](C)O
Kd (ASIC1; binding, SPR; pH 7.5): 0.0277 nM

CNC(=O)c1ccc(-c2cnn3ccc(C(=O)N(C)c4ccc(Cl)c(C(=O)OC)c4)cc23)cc1
IC50 (Casein kinase I isoform delta (CSNK1D, Homo sapiens, UniProt P48730); enzyme activity, inhibitor): > 30 µM

O=S(=O)(O)c1ccc2c(N=Nc3c(O)ccc4ccccc34)cccc2c1
Ki (Bcl-2-related protein A1 (Mus musculus, UniProt Q07440, C113S/P104K); ligand displacement, FP): 1.62 µM

COc1ccc2[nH]c(C)c(CC[N+](C)(C)C)c2c1
EC50 (5-hydroxytryptamine receptor 2C (HTR2C, Homo sapiens, UniProt P28335); calcium signal, agonist): > 5 µM

CC[C@H](C)[C@@H]1NC(=O)[C@@H](NC(=O)[C@H](CCC(=O)O)NC(=O)[C@H](CC(N)=O)NC(=O)[C@@H](N)CO)CSSC[C@@H]2NC(=O)[C@@H]3CSSC[C@@H](C(=O)N[C@H](C(=O)N4CCC[C@H]4C(=O)N[C@H](C(=O)N4CCC[C@H]4C(=O)NCC(=O)O)[C@@H](C)CC)C(C)C)NC(=O)[C@H](C(C)C)NC(=O)[C@H](CCC(=O)O)NC(=O)[C@H](Cc4ccccc4)NC(=O)[C@H](CO)NC(=O)[C@H](Cc4c[nH]cn4)NC(=O)[C@H](CCCNC(=N)N)NC(=O)[C@H](CCCNC(=N)N)NC(=O)[C@H](CCCCN)NC(=O)[C@H](Cc4ccc(O)cc4)NC(=O)[C@H](CSSC[C@H](NC(=O)[C@H](CO)NC(=O)[C@H](CC(C)C)NC(=O)[C@H](Cc4c[nH]c5ccccc45)NC(=O)[C@H](CCCCN)NC(=O)[C@H](CCCNC(=N)N)NC1=O)C(=O)N[C@@H](C(C)C)C(=O)N[C@@H](CC(=O)O)C(=O)N[C@@H](CCCNC(=N)N)C(=O)N[C@@H](CCCCN)C(=O)N[C@@H](CC(N)=O)C(=O)N[C@@H](CC(=O)O)C(=O)N3)NC(=O)[C@H](CCC(=O)O)NC(=O)[C@H](CC(C)C)NC(=O)CNC(=O)[C@H](CCC(=O)O)NC2=O
Kd (ASIC1; binding, SPR): 1.4 nM

CN(C)C(=N)N=C(N)N
Ki (speB; enzyme activity, inhibitor, absorbance; pH 8.5): 1250 µM

CNC(=O)c1ccc(-c2cnn3ccc(C(=O)N(C)c4ccc(Cl)c(C(=O)O)c4)cc23)cc1
IC50 (5-hydroxytryptamine receptor 2B (HTR2B, Homo sapiens, UniProt P41595); cell-free assay): > 30 µM
